Experimental data published in article PMC8427789 (ACS Omega, 2021).

Key:
[1] = molecular target: yeast α-glucosidase (yeast AG) (Saccharomyces cerevisiae, UniProt P53051); test: biochemical
PTP-1B = molecular target: T1, PTP-1B (Homo sapiens, UniProt P18031); test: PTP-1B kinetic studies; type: biochemical
T1 sequence (P18031 1-435): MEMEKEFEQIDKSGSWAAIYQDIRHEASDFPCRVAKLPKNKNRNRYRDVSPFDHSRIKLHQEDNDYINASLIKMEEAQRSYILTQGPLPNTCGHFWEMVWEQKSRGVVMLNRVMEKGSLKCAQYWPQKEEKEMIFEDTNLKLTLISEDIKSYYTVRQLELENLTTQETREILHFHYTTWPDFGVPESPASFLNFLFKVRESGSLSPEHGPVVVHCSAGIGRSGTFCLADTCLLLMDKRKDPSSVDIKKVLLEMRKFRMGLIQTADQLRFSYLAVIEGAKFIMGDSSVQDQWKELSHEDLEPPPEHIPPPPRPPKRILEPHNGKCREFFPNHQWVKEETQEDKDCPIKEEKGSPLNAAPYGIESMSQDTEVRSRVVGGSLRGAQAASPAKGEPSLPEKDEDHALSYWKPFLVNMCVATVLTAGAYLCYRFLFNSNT
Method in brief: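 Recombinant human PTP-1B in 100 mM tris buffer, pH 6.8. Test compound at 0.03, 0.07 and 0.1 mM, dissolved in DMSO or buffer, preincubated 5 min with enzyme (solution at 1.56 mg/mL). Then p-NPP added at 0.6–3 mM for 20 min at room temperature, absorbance read at 415 nm. Lineweaver–Burk double-reciprocal plots made; Vmax, Km and Ki from nonlinear regression fit.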

[2] = molecular target: T2, recombinant human protein tyrosine phosphatase 1B (PTP-1B) (Homo sapiens, UniProt P18031); test: PTP-1B activity assay; type: biochemical
T2 sequence (P18031 1-435): T1 sequence (P18031 1-435)

yeast α-glucosidase (yeast AG), sequence (P53051 2-589): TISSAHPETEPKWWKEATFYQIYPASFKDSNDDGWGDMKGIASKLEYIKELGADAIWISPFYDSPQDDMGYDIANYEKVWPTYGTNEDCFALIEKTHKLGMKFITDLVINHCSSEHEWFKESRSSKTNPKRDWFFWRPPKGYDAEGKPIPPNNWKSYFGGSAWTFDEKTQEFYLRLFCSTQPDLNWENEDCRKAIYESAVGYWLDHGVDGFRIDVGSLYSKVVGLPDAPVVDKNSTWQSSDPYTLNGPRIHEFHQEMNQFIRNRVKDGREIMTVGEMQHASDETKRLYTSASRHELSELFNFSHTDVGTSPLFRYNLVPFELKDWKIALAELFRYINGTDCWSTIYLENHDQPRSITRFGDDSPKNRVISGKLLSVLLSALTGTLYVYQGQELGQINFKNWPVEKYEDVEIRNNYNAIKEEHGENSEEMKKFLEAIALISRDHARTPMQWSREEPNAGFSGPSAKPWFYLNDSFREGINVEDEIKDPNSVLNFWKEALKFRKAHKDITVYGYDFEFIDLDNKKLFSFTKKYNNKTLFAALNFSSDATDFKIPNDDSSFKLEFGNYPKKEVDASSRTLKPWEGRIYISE

C[C@H]1O[C@H](O[C@H]2[C@H](O)[C@@H](O)[C@@H](O[C@H]3[C@H](O)[C@@H](O)C(O)O[C@@H]3CO)O[C@@H]2CO)[C@H](O)[C@@H](O)[C@@H]1N[C@H]1C=C(CO)[C@@H](O)[C@H](O)[C@H]1O (some centres unmarked) [acarbose]
IC50 [1]: 403 ± 10 µM

COC(=O)c1c(O)ccc2oc3cc(CO)cc(O)c3c(=O)c12 [Compound 3, sydowinin B]
Ki (PTP-1B): 27.5 µM
type of inhibition of PTP-1B (PTP-1B; Lineweaver–Burk plot): noncompetitive
Vmax (PTP-1B; PTP-1B, p-NPP): 1.308 mM/min
IC50 [2]: 81 ± 4 µM
